Published values gathered from unrelated publications.
Each line is one published result; the experiments were not run side by side.
Read-out: cell growth or viability

CN(C)CCNC(=O)c1ccc(-c2nc3ccc4[nH]ncc4c3c3c2COCC3)cc1 — GI50 (K562; resazurin; 72 h): 3500 nM
CCCCCCCCCCCCCCCCCCOCC(COP(=O)([O-])OCC[N+](C)(C)C)OC (stereo not drawn) — inhibition (HOP-62; SRB; 10 µM): 56%
O=C(Nc1cccc(Br)c1)c1cccc(S(=O)(=O)N2CCCCCC2)c1 — viability (OCI-Ly1; ATP luminescence; 1 µM; 5 days): 153%
NC(=O)c1ccc(-c2nc3ccc4[nH]ncc4c3c3c2CCCC3)cc1 — GI50 (K562; resazurin; 72 h): 7600 nM
CCCCCCCCCCCCCCCCCCOc1ccccc1CC(=O)OCC[N+](C)(C)C — inhibition (HOP-62; SRB; 10 µM): 95.1%
CN(C)CCNC(=O)c1ccc(-c2nc3ccc4[nH]ncc4c3c3c2CCCCC3)c(F)c1 — GI50 (K562; resazurin; 72 h): 1400 nM
COC(=O)CNC(=O)C(=O)OC — viability (OCI-Ly1; ATP luminescence; 0.5 µM; 5 days): 168%
O=C(Nc1ccc(-c2ccccc2)cc1)[C@H]1O[C@H](O[C@@H]2[C@@H](OCc3ccc4ccccc4c3)[C@H](O[C@H]3O[C@H](CNS(=O)(=O)O)[C@@H](OCc4ccc5ccccc5c4)C[C@H]3NS(=O)(=O)O)[C@@H](NS(=O)(=O)O)C[C@H]2NS(=O)(=O)O)[C@H](OCc2ccc3ccccc3c2)[C@@H](NS(=O)(=O)O)[C@@H]1OCc1ccc2ccccc2c1 — EC50 (4T1; CCK-8; 48 h): 12.5 µM
CCCCCCCCCCCCCCCCCCOc1cccc(CC(=O)OCC[N+](CC)(CC)CC)c1 — inhibition (HOP-62; SRB; 10 µM): 30.9%
C[C@H](Nc1ccc2c(c1)OCCn1cc(N3C(=O)OC[C@H]3C(F)F)nc1-2)C(N)=O — EC50 (ESS-1; ATP luminescence; 5 days): 0.341 µM
O=C(CCCCCCC(=O)Nc1ccccc1)NO — viability (OCI-Ly1; ATP luminescence; 0.1 µM; 5 days): 162%
CCCCCCCCCCCCCCCCCCOc1ccccc1CC(=O)OCC[N+](CC)(CC)CC — inhibition (HOP-92; SRB; 10 µM): 93.2%
O=C(NO)c1ccc(CC(=O)N(CCO)c2ccccc2)cc1 — viability (OCI-Ly1; ATP luminescence; 0.1 µM; 5 days): 94.6%
O=C(NCCN1CCCC1)c1ccc(-c2nc3ccc4[nH]ncc4c3c3c2CCCC3)c(F)c1 — GI50 (K562; resazurin; 72 h): 1700 nM
CCCCCCCCCCCCCCCCCCOc1ccccc1CC(=O)OCC[N+]1(C)CCOCC1 — inhibition (HOP-92; SRB; 10 µM): 55.8%
